Test results reported in ChEMBL document CHEMBL2034955, “Thieno[3,2-b]thiophene-2-carboxylic acid derivatives as GPR35 agonists” (Bioorg Med Chem Lett, 2012).
Calls of active or inactive are those of the source. No cut-off for these calls is given here.

What was measured:
[1] = target: T1, G-protein coupled receptor 35 (Homo sapiens, UniProt Q9HC97); test: Agonist activity at GPR35 in human HT-29 cells by dynamic mass redistribution assay; type: functional, cell-based
[2] = target: T1, G-protein coupled receptor 35; test: Agonist activity at GPR35 in human U2OS cells expressing beta-lactamase and Gal4-VP16 transcription factor assessed as beta arrestin translocation after 5 hrs by Tango assay relative to zaprinast; type: functional, cell-based
Outline: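 Tango GPR35-bla U2OS cells seeded at 10,000/well and cultured overnight in DMEM with 10% dialyzed FBS. Ligand stimulation 5 h at 37 °C/5% CO2, then LiveBLAzer FRET B/G substrate loading for 2 h. […] EC50 from monophasic sigmoidal fit. Two independent runs, each in duplicate (n = 4).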

[3] = target: T1, G-protein coupled receptor 35; test: Agonist activity at GPR35 in human U20S cells expressing beta-lactamase and Gal4-VP16 transcription factor assessed as beta arrestin translocation at 20 uM after 5 hrs by Tango assay in the presence of ML-145; type: functional, cell-based; conditions: U2OS
Outline: (§1)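 Tango antagonist format in GPR35-bla U2OS cells. Agonist at a fixed dose was combined with varying ML-145 doses, followed by 5 h stimulation at 37 °C and 2 h FRET B/G substrate loading. Coumarin/fluorescein ratio read out, with IC50 derived. Two independent runs, each in duplicate (n = 4).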

[4] = target: T1, G-protein coupled receptor 35; test: Agonist activity at GPR35 in human HT-29 cells at 250 nM by dynamic mass redistribution assay in presence of CID 2745687; type: functional, cell-based
Outline: (§2)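 Native HT-29 cells seeded at 32,000/well and cultured overnight to confluence in McCoy's 5a with 10% FBS at 37 °C/5% CO2, washed twice and held in 1x HBSS for 1 h. CID 2745687 was pre-incubated 10 min at varying doses, then agonist added at a fixed dose. DMR amplitude read 10 min poststimulation, background corrected. Two independent runs, each in duplicate (n = 4).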

[5] = target: T1, G-protein coupled receptor 35; test: Agonist activity at GPR35 in human U20S cells expressing beta-lactamase and Gal4-VP16 transcription factor assessed as beta arrestin translocation after 5 hrs by Tango assay; type: functional, cell-based, U2OS
Outline: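 Tango GPR35-bla U2OS cells seeded at 10,000/well and cultured overnight in DMEM with 10% dialyzed FBS. Ligand stimulation 5 h at 37 °C/5% CO2, then LiveBLAzer FRET B/G substrate loading for 2 h. EC50 from monophasic sigmoidal fit. Two independent runs, each in duplicate (n = 4).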

[6] = target: T1, G-protein coupled receptor 35; test: Agonist activity at GPR35 in human HT-29 cells by dynamic mass redistribution assay relative to zaprinast; type: functional, cell-based
[7] = target: T1, G-protein coupled receptor 35; test: Agonist activity at GPR35 in human U20S cells expressing beta-lactamase and Gal4-VP16 transcription factor assessed as beta arrestin translocation at 64 uM after 5 hrs by Tango assay in the presence of ML-145; type: functional, cell-based; conditions: U2OS; outline: as §1
[8] = target: T1, G-protein coupled receptor 35; test: Agonist activity at GPR35 in human U20S cells expressing beta-lactamase and Gal4-VP16 transcription factor assessed as beta arrestin translocation at 100 uM after 5 hrs by Tango assay in the presence of ML-145; type: functional, cell-based; conditions: U2OS; outline: as §1
[9] = target: T1, G-protein coupled receptor 35; test: Agonist activity at GPR35 in human U20S cells expressing beta-lactamase and Gal4-VP16 transcription factor assessed as beta arrestin translocation at 10 uM after 5 hrs by Tango assay in the presence of ML-145; type: functional, cell-based; conditions: U2OS; outline: as §1
[10] = target: T1, G-protein coupled receptor 35; test: Agonist activity at GPR35 in human HT-29 cells at 125 nM by dynamic mass redistribution assay in presence of CID 2745687; type: functional, cell-based; outline: as §2
[11] = target: T1, G-protein coupled receptor 35; test: Agonist activity at GPR35 in human HT-29 cells assessed as receptor internalization at 12.5 uM after 1 hr by confocal microscopy; type: functional, cell-based
Outline: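 HT-29 cells treated 1 h with agonist in assay vehicle containing 0.1% DMSO (vehicle control), then permeabilized and immunostained with anti-GPR35 plus fluorescent secondary antibody. Internalization judged from confocal fluorescence images.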

[12] = target: T1, G-protein coupled receptor 35; test: Agonist activity at GPR35 in human HT-29 cells at 2 uM by dynamic mass redistribution assay in presence of CID 2745687; type: functional, cell-based; outline: as §2

T1 sequence (Q9HC97 whole entry, the tested form may be a part): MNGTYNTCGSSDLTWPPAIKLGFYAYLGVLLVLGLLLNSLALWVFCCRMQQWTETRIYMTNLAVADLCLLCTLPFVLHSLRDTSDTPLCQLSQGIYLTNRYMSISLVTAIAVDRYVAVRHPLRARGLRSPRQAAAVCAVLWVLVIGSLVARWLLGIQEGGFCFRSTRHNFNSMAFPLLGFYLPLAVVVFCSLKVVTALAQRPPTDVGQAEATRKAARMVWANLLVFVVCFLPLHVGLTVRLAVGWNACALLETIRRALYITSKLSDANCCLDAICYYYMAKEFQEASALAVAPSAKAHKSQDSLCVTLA

| SMILES | EC50 ([1]; read-out: EC50) [µM] | Efficacy [2] [%] | EC50 ([5]; read-out: EC50) [µM] | Efficacy [6] [pm] | further results |
| --- | --- | --- | --- | --- | --- |
| Cc1c(C(=O)O)sc2c(C3CC3)csc12 | 0.95 | 101 | 52.4 | 262 |  |
| Cc1c(C(=O)O)n(C)c2c(Br)csc12 | 5.3 | 77 | 87.5 | 290 |  |
| CCOC(=O)c1sc2c(Br)c(Br)sc2c1C(F)(F)F |  |  |  |  | EC50 ([1]; ht-29): Not Active; EC50 ([5]; u2os): Not Active |
| Cc1c(C(=O)O)sc2c(-c3cn[nH]c3)csc12 | 0.37 | 102 | 52.5 | 180 |  |
| Cc1c(C(=O)O)[nH]c2c(Br)csc12 | 11.8 | 24 | 113 | 222 |  |
| Cc1c(C(=O)O)[nH]c2c(C3CC3)csc12 | 8.37 | 35 | 119 | 228 |  |
| O=C(O)c1sc2ccsc2c1O | 9.78 | 64 | 340 | 159 |  |
| C#Cc1csc2c(C)c(C(=O)O)sc12 | 1.48 | 102 | 54.8 | 257 |  |
| O=C(O)c1cc(=O)c2ccccc2[nH]1 [TRANSTORINE] |  | > 60 | > 500 | 202 | EC50 ([1]; ht-29, read-out: EC50): 152 µM |
| O=C(O)c1sc2c(Br)csc2c1C1CC1 | 2.63 | 46 | 504 | 246 |  |

Now from value to compound, other results behind:

| EC50 ([1]; read-out: EC50) [µM] | Efficacy [2] [%] | EC50 ([5]; read-out: EC50) [µM] | Efficacy [6] [pm] | SMILES | further results |
| --- | --- | --- | --- | --- | --- |
| 0.061 | 113 | 8.3 | 290 | Cc1c(C(=O)O)sc2c(Br)csc12 | Activity [1]: Dose-dependent effect; Activity [3]: inactive; Activity [4]: inactive |
| 0.63 | 120 | 26.9 | 210 | Cc1c(C(=O)O)[nH]c2c(-c3cccnc3)csc12 | Activity [7]: inactive |
| 0.51 | 52 | 31.1 | 230 | O=C(O)c1sc2c(Br)c(Br)sc2c1C(F)(F)F |  |
| 1.29 | 52 | 22.2 | 268 | Cc1sc2c(C)c(C(=O)O)sc2c1Br |  |
| 0.26 | 107 | 17.6 | 232 | Cc1c(C(=O)O)sc2c(-c3ccsc3)csc12 | Activity [8]: inactive |
| 0.016 | 96 | 2.46 | 228 | O=C(O)c1sc2c(Br)c(Br)sc2c1O | Activity [1]: Dose-dependent effect; Activity [9]: inactive; Activity [10]: inactive |
| 0.24 | 118 | 11.8 | 223 | Cc1c(C(=O)O)sc2c(-c3cccnc3)csc12 | Activity [11]: Active |
| 1.03 | 68 | 39.2 | 262 | O=C(O)c1sc2c(Br)csc2c1Cl |  |
| 0.7 | 52 | 36.5 | 232 | Cc1c(C(=O)O)sc2c(Br)c(Br)sc12 | Activity [1]: Dose-dependent effect; Activity [12]: inactive |
